Data reported in ChEMBL document CHEMBL1153602, “Photochemical electrocyclisation of 3-vinylindoles to pyrido[2,3-a]-, pyrido[4,3-a]- and thieno[2,3-a]-carbazoles: design, synthesis, DNA binding and antitumor cell cytotoxicity” (2009).
Calls of active or inactive are those of the source. No cut-off for these calls is given here.

How the values were obtained:
HT-29 [1] = assay: Cell cycle arrest in human HT-29 cells assessed as accumulation at G2/M phase after 24 hrs using PI staining by flow cytometry; type: functional, cell-based
Method in brief: (§1)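 HT-29 cells, 3×10^5 per sample in exponential growth, were exposed to graded drug concentrations for 24 h. Cells were then trypsinised, fixed in 70% ethanol and stained 30 min in the dark with propidium iodide (50 µg/ml) plus RNase (100 µg/ml). DNA content was measured by flow cytometry, quantifying cell-cycle phases and the sub-G1 fraction.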

HT-29 [2] = assay: Cell cycle arrest in human HT-29 cells assessed as reduction of cells in G1 phase after 24 hrs using PI staining by flow cytometry; type: functional, cell-based; method in brief: as §1
HT-29 [3] = assay: Cell cycle arrest in human HT-29 cells assessed as accumulation at S phase at 25 uM after 24 hrs using PI staining by flow cytometry; type: functional; method in brief: as §1
HT-29 [4] = assay: Growth inhibition of human HT-29 cells after 48 hrs by sulforhodamine B protein assay; type: functional; conditions: HT-29, 48 h
Method in brief: (§2)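 NCI 60-cell-line screen. Dose–response used at least five concentrations in 10-fold dilutions with 48 h continuous drug exposure. Growth was estimated by sulforhodamine B protein staining. GI50 is the molar concentration giving 50% growth inhibition versus control.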

CCRF-CEM = assay: Growth inhibition of human CCRF-CEM cells after 48 hrs by sulforhodamine B protein assay; type: functional; method in brief: as §2
COLO 205 = assay: Growth inhibition of human COLO205 cells after 48 hrs by sulforhodamine B protein assay; type: functional; conditions: COLO 205, 48 h; method in brief: as §2
ACHN = assay: Growth inhibition of human ACHN cells after 48 hrs by sulforhodamine B protein assay; type: functional; method in brief: as §2
HT-29 [5] = assay: Growth inhibition of human HT-29 cells by MTS assay; type: functional
Method in brief: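 HT-29 cells, 3×10^3 per well, were seeded 24 h before treatment with compound at 1 nM–100 µM, run as 3 series of duplicate or triplicate points. After 72 h at 37 °C, MTS tetrazolium was added for 2 h and absorbance read at 492 nm. GC50 is the concentration halving cell number versus untreated control wells.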

Calf thymus DNA [6] = assay: Binding affinity to calf thymus DNA assessed as change in melting temperature at a compound to DNA molar ratio of 0.1 by UV-vis spectroscopy; type: nucleic-acid assay; conditions: Bos taurus
Method in brief: (§3)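 UV absorbance of DNA at 260 nm recorded every minute from 20 to 100 °C, ramping 1 °C/min in a thermostated quartz cell. Tm is taken as the midpoint of the hyperchromic transition. ΔTm = Tm(DNA+drug) − Tm(DNA alone). Calf-thymus DNA or poly(dAdT)2 was used at DNA/drug ratios from 0.1 to 1.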

Calf thymus DNA [7] = assay: Binding affinity to calf thymus DNA assessed as change in melting temperature at a compound to DNA molar ratio of 0.25 by UV-vis spectroscopy; type: nucleic-acid assay; conditions: Bos taurus; method in brief: as §3
Calf thymus DNA [8] = assay: Binding affinity to calf thymus DNA assessed as change in melting temperature at a compound to DNA molar ratio of 0.5 by UV-vis spectroscopy; type: nucleic-acid assay; conditions: Bos taurus; method in brief: as §3
Calf thymus DNA [9] = assay: Binding affinity to calf thymus DNA assessed as change in melting temperature at a compound to DNA molar ratio of 1 by UV-vis spectroscopy; type: nucleic-acid assay; conditions: Bos taurus; method in brief: as §3
Nucleic Acid [10] = assay: Binding affinity to poly(dA).poly(dT) duplex DNA assessed as change in thermal melting temperature at compound to DNA ratio of 0.1 by UV-vis spectroscopy; type: nucleic-acid assay
Nucleic Acid [11] = assay: Binding affinity to poly(dA).poly(dT) duplex DNA assessed as change in thermal melting temperature at compound to DNA ratio of 0.25 by UV-vis spectroscopy; type: nucleic-acid assay
Nucleic Acid [12] = assay: Binding affinity to poly(dA).poly(dT) duplex DNA assessed as change in thermal melting temperature at compound to DNA ratio of 0.5 by UV-vis spectroscopy; type: nucleic-acid assay
Nucleic Acid [13] = assay: Binding affinity to poly(dA).poly(dT) duplex DNA assessed as change in thermal melting temperature at compound to DNA ratio of 1 by UV-vis spectroscopy; type: nucleic-acid assay
Calf thymus DNA [14] = assay: Binding affinity to calf thymus DNA assessed as enhancement constant by fluorescence spectroscopy; type: nucleic-acid assay; conditions: Bos taurus
Method in brief: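 Drug at a fixed 20 µM in 1 ml BPE buffer in a 10 mm quartz cuvette, titrated with CT-DNA at 10–200 µM base pairs. Excitation was set at each compound's own wavelength (276–319 nm). Constants came from Stern–Volmer plots of F0/F against CT-DNA concentration, with the slope taken as Ksv.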

Nucleic Acid [15] = assay: Binding affinity to pBS 117bp DNA by DnaseI footprinting assay; type: nucleic-acid assay
Method in brief: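 Ligand and fragment were pre-incubated 15 min at 37 °C, then digested with DNase I at 0.001 unit/ml in 20 mM NaCl, 2 mM MgCl2, 2 mM MnCl2, pH 7.3. Products were resolved on a denaturing 8% polyacrylamide/8 M urea gel, with a G-track marker.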

[16] = molecular target: T1, DNA topoisomerase 1 (Homo sapiens) (UniProt P11387); assay: Inhibition of human topoisomerase 1-mediated DNA relaxation assessed as lack of nicking form by agarose gel electrophoresis
T1 sequence (whole entry): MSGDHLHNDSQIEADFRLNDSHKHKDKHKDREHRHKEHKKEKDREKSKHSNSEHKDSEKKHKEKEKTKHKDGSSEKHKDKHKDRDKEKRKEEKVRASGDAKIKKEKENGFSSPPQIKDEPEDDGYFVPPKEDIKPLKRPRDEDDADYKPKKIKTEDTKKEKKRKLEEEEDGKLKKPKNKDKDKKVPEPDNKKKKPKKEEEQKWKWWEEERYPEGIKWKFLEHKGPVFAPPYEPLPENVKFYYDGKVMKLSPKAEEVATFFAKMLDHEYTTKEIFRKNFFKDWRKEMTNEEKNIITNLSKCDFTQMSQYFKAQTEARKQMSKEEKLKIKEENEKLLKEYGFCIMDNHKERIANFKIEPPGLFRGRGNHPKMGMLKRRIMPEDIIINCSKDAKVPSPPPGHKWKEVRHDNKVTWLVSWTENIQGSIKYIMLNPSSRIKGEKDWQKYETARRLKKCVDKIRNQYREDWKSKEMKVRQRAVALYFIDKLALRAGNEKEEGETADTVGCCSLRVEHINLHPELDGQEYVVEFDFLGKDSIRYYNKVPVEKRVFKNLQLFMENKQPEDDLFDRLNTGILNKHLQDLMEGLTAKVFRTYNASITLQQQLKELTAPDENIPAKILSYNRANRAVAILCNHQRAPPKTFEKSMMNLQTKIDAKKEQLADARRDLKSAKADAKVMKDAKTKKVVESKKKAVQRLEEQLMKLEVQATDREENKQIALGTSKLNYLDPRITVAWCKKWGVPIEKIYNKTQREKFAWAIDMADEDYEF
Method in brief: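 Supercoiled pUC19 (130 ng) was pre-incubated with compound at graded concentrations, or 20 or 50 µM in the cleavage assay. Human topoisomerase I (4 units) was then added for 45 min at 37 °C in 50 mM Tris pH 7.8, 50 mM KCl, 10 mM MgCl2, 1 mM DTT, 1 mM EDTA, 1 mM ATP. Camptothecin (20 µM) served as control. Samples ran on 1% agarose for 2 h at 120 V in TBE, with ethidium bromide either post-stained (relaxation) or included in the gel (cleavage).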

[17] = molecular target: DNA topoisomerase 2-alpha (Homo sapiens) (UniProt P11388); assay: Inhibition of human topoisomerase 2-mediated DNA relaxation assessed as double stranded break form by agarose gel electrophoresis
Chain of DNA topoisomerase 2-alpha (Homo sapiens) (P11388 whole entry): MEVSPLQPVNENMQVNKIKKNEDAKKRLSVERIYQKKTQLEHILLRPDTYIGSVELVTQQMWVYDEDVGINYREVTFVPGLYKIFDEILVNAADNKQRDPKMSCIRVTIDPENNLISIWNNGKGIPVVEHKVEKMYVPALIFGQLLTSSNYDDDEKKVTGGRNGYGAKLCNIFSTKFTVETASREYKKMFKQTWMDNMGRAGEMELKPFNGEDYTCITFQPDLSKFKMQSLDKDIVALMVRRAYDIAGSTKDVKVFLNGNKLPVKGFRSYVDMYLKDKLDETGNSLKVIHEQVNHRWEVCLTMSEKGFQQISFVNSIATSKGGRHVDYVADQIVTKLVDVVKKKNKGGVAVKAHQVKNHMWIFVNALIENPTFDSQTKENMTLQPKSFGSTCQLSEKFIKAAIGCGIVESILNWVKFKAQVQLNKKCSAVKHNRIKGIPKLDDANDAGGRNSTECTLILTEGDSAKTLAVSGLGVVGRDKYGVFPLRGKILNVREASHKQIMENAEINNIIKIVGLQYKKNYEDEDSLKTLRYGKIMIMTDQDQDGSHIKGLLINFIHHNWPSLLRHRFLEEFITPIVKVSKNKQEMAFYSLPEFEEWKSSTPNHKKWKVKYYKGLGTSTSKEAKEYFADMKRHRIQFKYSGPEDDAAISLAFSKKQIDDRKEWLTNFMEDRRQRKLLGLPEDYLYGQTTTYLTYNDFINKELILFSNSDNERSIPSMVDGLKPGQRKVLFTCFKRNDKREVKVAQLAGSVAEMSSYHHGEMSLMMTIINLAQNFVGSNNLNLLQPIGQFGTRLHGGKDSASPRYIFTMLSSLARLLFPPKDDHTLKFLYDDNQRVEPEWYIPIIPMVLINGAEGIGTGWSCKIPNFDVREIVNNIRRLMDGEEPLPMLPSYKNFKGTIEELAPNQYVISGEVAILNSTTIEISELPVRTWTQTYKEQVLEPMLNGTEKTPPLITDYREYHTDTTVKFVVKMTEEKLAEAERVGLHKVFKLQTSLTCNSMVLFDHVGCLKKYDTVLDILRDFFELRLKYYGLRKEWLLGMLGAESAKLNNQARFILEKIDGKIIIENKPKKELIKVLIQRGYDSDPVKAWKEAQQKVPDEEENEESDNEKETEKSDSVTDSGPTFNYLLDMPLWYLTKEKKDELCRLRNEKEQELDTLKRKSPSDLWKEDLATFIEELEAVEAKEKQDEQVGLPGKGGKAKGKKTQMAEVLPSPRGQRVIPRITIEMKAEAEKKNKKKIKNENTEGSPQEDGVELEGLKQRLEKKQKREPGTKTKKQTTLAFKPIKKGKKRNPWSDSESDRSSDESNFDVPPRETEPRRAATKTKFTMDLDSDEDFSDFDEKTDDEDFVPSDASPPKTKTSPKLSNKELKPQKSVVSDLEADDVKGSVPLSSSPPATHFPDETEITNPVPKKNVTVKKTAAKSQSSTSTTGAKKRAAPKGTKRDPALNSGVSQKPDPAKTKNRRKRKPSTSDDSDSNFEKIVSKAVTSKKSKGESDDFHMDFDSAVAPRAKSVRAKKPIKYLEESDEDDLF
Method in brief: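 Supercoiled pUC19 (130 ng) with compound at 20 or 50 µM, or etoposide as control, was incubated with human topoisomerase II (4 units) for 45 min at 37 °C in cleavage buffer. The reaction was stopped with 0.25% SDS plus proteinase K for 30 min at 50 °C. DNA forms were separated on 1% agarose containing ethidium bromide in TBE.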

SMILES	ΔTm (Calf thymus DNA [6])	ΔTm (Calf thymus DNA [7])	ΔTm (Calf thymus DNA [8])	ΔTm (Calf thymus DNA [9])	ΔTm (Nucleic Acid [10])	ΔTm (Nucleic Acid [11])	ΔTm (Nucleic Acid [12])	ΔTm (Nucleic Acid [13])	Activity (Nucleic Acid [15])	Activity [16]	Activity [17]	further results
CN(C)CCCNC(=O)c1cc2c3ccccc3[nH]c2c2ncccc12	0 °C	4.4 °C	4.4 °C	7.3 °C	2.9 °C	8.9 °C	11.6 °C	17.5 °C	Active	Active	Active	Activity (HT-29 [1]): Active; Activity (HT-29 [2]): Active; Activity (HT-29 [3]): 31.7%; GI50 (HT-29 [4]; read-out: GI50): 10.3 µM; GI50 (HT-29 [4]; read-out: pGI50 (converted)): 1.02 µM; GI50 (CCRF-CEM; read-out: GI50): 4.31 µM; GI50 (CCRF-CEM; read-out: pGI50 (converted)): 4.27 µM; GI50 (COLO 205; read-out: GI50): 4.43 µM; GI50 (COLO 205; read-out: pGI50 (converted)): 4.47 µM; GI50 (ACHN; read-out: GI50): 5.24 µM; GI50 (ACHN; read-out: pGI50 (converted)): 5.25 µM; GI50 (HT-29 [5]): 10.1 µM; Activity (Calf thymus DNA [14]): 5.94 ×10² /M
O=C(NCCCN1CCOCC1)c1cc2c3cccc(Cl)c3[nH]c2c2ncccc12	0 °C	0.7 °C	0.4 °C	0.6 °C	2.1 °C	3.9 °C	5.3 °C	5.3 °C	inactive	–	–	–
CC[C@@]1(O)C(=O)OCc2c1cc1n(c2=O)Cc2cc3ccccc3nc2-1	–	–	–	–	–	–	–	–	–	Active	–	–
COc1cc([C@@H]2c3cc4c(cc3[C@@H](O[C@@H]3O[C@@H]5CO[C@@H](C)O[C@H]5[C@H](O)[C@H]3O)[C@H]3COC(=O)[C@H]23)OCO4)cc(OC)c1O	–	–	–	–	–	–	–	–	–	–	Active	–
